{
  "source": "ChEMBL document CHEMBL1124186",
  "about": "“Synthesis and evaluation of tylosin-related macrolides modified at the aldehyde function: a new series of orally effective antibiotics” (1988)",
  "key": {"Streptococcus pneumoniae [1]": {"system": "Streptococcus pneumoniae", "assay": "In vivo effective dose against experimental infections in mice Strep. pneumoniae park when administered sc", "type": "functional"}, "Mus musculus [2]": {"system": "Mus musculus", "assay": "Peripheral plasma levels in mice after oral administration of 50 mg/kg dose for 0.25 hr", "type": "functional, organism-based", "parameters": "dose 50 mg/kg", "how_it_was_run": "(§1)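 Mice were given the compound orally and sampled for peripheral plasma at each time point. Plasma was assayed microbiologically against Micrococcus luteus seeded in Antibiotic Medium 1. Inhibition zone sizes were read, and concentrations were calculated from each compound's own standard curve. Each value is the mean of five mice per time point.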"}, "Staphylococcus aureus": {"system": "Staphylococcus aureus", "assay": "In vitro antimicrobial activity against aerobic bacteria Staphylococcus aureus X400", "type": "functional"}, "Clostridium perfringens": {"system": "Clostridium perfringens", "assay": "In vitro antimicrobial activity against anaerobic bacteria clostridium perfringens 81,", "type": "functional"}, "Collinsella aerofaciens": {"system": "Collinsella aerofaciens", "assay": "In vitro antimicrobial activity against anaerobic bacteria eubacterium aerofaciens 1235", "type": "functional"}, "[3]": {"system": "Peptoniphilus asaccharolyticus", "assay": "In vitro antimicrobial activity against anaerobic bacteria peptococcus asaccharolyticus 1302", "type": "functional"}, "Enterococcus faecium": {"system": "Enterococcus faecium", "assay": "In vitro antimicrobial activity against Streptococcus faecium X66", "type": "functional, streptococcus fae-cium"}, "Rattus norvegicus [4]": {"system": "Rattus norvegicus", "assay": "Peripheral plasma levels in rats after oral administration of 100 mg/kg dose for 4 hr", "type": "functional, organism-based", "parameters": "dose 100 mg/kg", "how_it_was_run": "(§2)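 Rats received 100 mg/kg orally and were sampled for peripheral plasma. Concentrations were measured by Micrococcus luteus agar-diffusion microbiological assay in Antibiotic Medium 1, with zone sizes converted using the standard curve for the appropriate compound. Each value is the average of three rats per time point.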"}, "[5]": {"assay": "In vitro antimicrobial activity against anaerobic bacteria peptostreptococcus intermedius 1264", "type": "functional"}, "Mus musculus [6]": {"system": "Mus musculus", "assay": "Peripheral plasma levels in mice after oral administration of 100 mg/kg dose for 0.5 hr", "type": "functional, organism-based", "parameters": "dose 100 mg/kg", "how_it_was_run": "as §1"}, "[7]": {"system": "Prevotella melaninogenica", "assay": "In vitro antimicrobial activity against anaerobic bacteria bacteroides melaninogenicus 1856,", "type": "functional"}, "Haemophilus influenzae [8]": {"system": "Haemophilus influenzae", "assay": "In vitro antimicrobial activity against aerobic bacteria Haemophilus influenzae 465", "type": "functional"}, "Phocaeicola vulgatus": {"system": "Phocaeicola vulgatus", "assay": "In vitro antimicrobial activity against anaerobic bacteria bacteroides vulgatus 1211", "type": "functional"}, "Streptococcus pneumoniae [9]": {"system": "Streptococcus pneumoniae", "assay": "In vitro antimicrobial activity against aerobic bacteria Streptococcus pneumoniae B1-438", "type": "functional, streptococcus pneum"}, "Anaerococcus prevotii": {"system": "Anaerococcus prevotii", "assay": "In vitro antimicrobial activity against anaerobic bacteria peptococcus prevoti 1281", "type": "functional"}, "Rattus norvegicus [10]": {"system": "Rattus norvegicus", "assay": "Peripheral plasma levels in rats after oral administration of 100 mg/kg dose for 0.25 hr", "type": "functional, organism-based", "parameters": "dose 100 mg/kg", "how_it_was_run": "as §2"}, "[11]": {"system": "Haemophilus parainfluenzae", "assay": "In vitro antimicrobial activity against aerobic bacteria Haemophilus parainfluenzae 9796", "type": "functional"}, "Cutibacterium acnes": {"system": "Cutibacterium acnes", "assay": "In vitro antimicrobial activity against anaerobic bacteria propionibacterium acnes 79", "type": "functional"}, "[12]": {"system": "Prevotella melaninogenica", "assay": "In vitro antimicrobial activity against anaerobic bacteria bacteroides melaninogenicus 2736", "type": "functional"}, "Mus musculus [13]": {"system": "Mus musculus", "assay": "Peripheral plasma levels in mice after oral administration of 100 mg/kg dose for 1 hr", "type": "functional, organism-based", "parameters": "dose 100 mg/kg", "how_it_was_run": "as §1"}, "[14]": {"system": "Staphylococcus epidermidis", "assay": "In vitro antimicrobial activity against aerobic bacteria Streptococcus epi 222", "type": "functional"}, "Bacteroides fragilis [15]": {"system": "Bacteroides fragilis", "assay": "In vitro antimicrobial activity against anaerobic bacteria bacteroides fragilis 111", "type": "functional"}, "Bacteroides fragilis [16]": {"system": "Bacteroides fragilis", "assay": "In vitro antimicrobial activity against anaerobic bacteria bacteroides fragilis 1936B,", "type": "functional"}, "Haemophilus influenzae [17]": {"system": "Haemophilus influenzae", "assay": "In vitro antimicrobial activity against aerobic bacteria Haemophilus influenzae MX366,", "type": "functional"}, "Mus musculus [18]": {"system": "Mus musculus", "assay": "Peripheral plasma levels in mice after oral administration of 50 mg/kg dose for 4 hr", "type": "functional, organism-based", "parameters": "dose 50 mg/kg", "how_it_was_run": "as §1"}, "Streptococcus pyogenes": {"system": "Streptococcus pyogenes", "assay": "In vivo effective dose against experimental infections in rodent caused by Streptococcus pyogenes C203 when administered orally", "type": "functional", "conditions": "po"}, "Streptococcus [19]": {"system": "Streptococcus", "assay": "In vitro antimicrobial activity against aerobic bacteria Streptococcus D 9960", "type": "functional"}, "[20]": {"system": "Peptostreptococcus anaerobius", "assay": "In vitro antimicrobial activity against anaerobic bacteria eubacterium peptostreptococcus anaerobius 1428,", "type": "functional"}, "Rattus norvegicus [21]": {"system": "Rattus norvegicus", "assay": "Peripheral plasma levels in rats after oral administration of 100 mg/kg dose for 2 hr", "type": "functional, organism-based", "parameters": "dose 100 mg/kg", "how_it_was_run": "as §2"}, "Streptococcus pneumoniae [22]": {"system": "Streptococcus pneumoniae", "assay": "In vitro antimicrobial activity against Streptococcus pneumoniae", "type": "functional"}, "Chlamydia trachomatis": {"system": "Chlamydia trachomatis", "assay": "In vitro antimicrobial activity against chlamydia trachomatis.", "type": "functional"}, "Streptococcus [23]": {"system": "Streptococcus", "assay": "In vitro antimicrobial activity against aerobic bacteria Streptococcus B 14", "type": "functional"}},
  "data": [
    {"smiles": "CC[C@H]1OC(=O)C[C@@H](O)[C@H](C)[C@@H](O[C@@H]2O[C@H](C)[C@@H](O)[C@H](N(C)C)[C@H]2O)[C@@H](CCCl)C[C@@H](C)C(=O)/C=C/C(C)=C/[C@@H]1CO[C@@H]1O[C@H](C)[C@@H](O)[C@@H](OC)[C@H]1OC", "values": [
      {"measurement": "ED50", "setting": "Streptococcus pneumoniae [1]", "value": "> 20", "unit": "mg/kg"},
      {"measurement": "Concentration", "setting": "Mus musculus [2]", "value": 0.3, "unit": "µg/mL"},
      {"measurement": "MIC", "setting": "Staphylococcus aureus", "value": 0.12, "unit": "µg/mL"},
      {"measurement": "MIC", "setting": "Clostridium perfringens", "value": "< 0.5", "unit": "µg/mL"},
      {"measurement": "MIC", "setting": "Collinsella aerofaciens", "value": 4, "unit": "µg/mL"},
      {"measurement": "MIC", "setting": "[3]", "value": 2, "unit": "µg/mL"},
      {"measurement": "MIC", "setting": "Enterococcus faecium", "value": 8, "unit": "µg/mL"},
      {"measurement": "Concentration", "setting": "Rattus norvegicus [4]", "value": 7.7, "unit": "µg/mL"},
      {"measurement": "MIC", "setting": "[5]", "value": 2, "unit": "µg/mL"},
      {"measurement": "Concentration", "setting": "Mus musculus [6]", "value": 6.4, "unit": "µg/mL"},
      {"measurement": "MIC", "setting": "[7]", "value": 1, "unit": "µg/mL"},
      {"measurement": "MIC", "setting": "Haemophilus influenzae [8]", "value": 16, "unit": "µg/mL"},
      {"measurement": "MIC", "setting": "Phocaeicola vulgatus", "value": 1, "unit": "µg/mL"},
      {"measurement": "MIC", "setting": "Streptococcus pneumoniae [9]", "value": "> 128", "unit": "µg/mL"},
      {"measurement": "MIC", "setting": "Anaerococcus prevotii", "value": 1, "unit": "µg/mL"},
      {"measurement": "Concentration", "setting": "Rattus norvegicus [10]", "value": 5.4, "unit": "µg/mL"},
      {"measurement": "MIC", "setting": "[11]", "value": 32, "unit": "µg/mL"},
      {"measurement": "MIC", "setting": "Cutibacterium acnes", "value": 16, "unit": "µg/mL"},
      {"measurement": "MIC", "setting": "[12]", "value": 2, "unit": "µg/mL"},
      {"measurement": "Concentration", "setting": "Mus musculus [13]", "value": 2.8, "unit": "µg/mL"},
      {"measurement": "MIC", "setting": "[14]", "value": 0.6, "unit": "µg/mL"},
      {"measurement": "MIC", "setting": "Bacteroides fragilis [15]", "value": 2, "unit": "µg/mL"},
      {"measurement": "MIC", "setting": "Bacteroides fragilis [16]", "value": 2, "unit": "µg/mL"},
      {"measurement": "MIC", "setting": "Haemophilus influenzae [17]", "value": 16, "unit": "µg/mL"},
      {"measurement": "Concentration", "setting": "Mus musculus [18]", "value": "< 0.1", "unit": "µg/mL"},
      {"measurement": "ED50", "setting": "Streptococcus pyogenes", "value": 5, "unit": "mg/kg"},
      {"measurement": "MIC", "setting": "Streptococcus [19]", "value": 8, "unit": "µg/mL"},
      {"measurement": "MIC", "setting": "[20]", "value": "< 0.5", "unit": "µg/mL"},
      {"measurement": "Concentration", "setting": "Rattus norvegicus [21]", "value": 12.7, "unit": "µg/mL"},
      {"measurement": "MIC", "setting": "Streptococcus pneumoniae [22]", "value": 1, "unit": "µg/mL"},
      {"measurement": "MIC", "setting": "Chlamydia trachomatis", "value": 0.25, "unit": "µg/mL"},
      {"measurement": "MIC", "setting": "Streptococcus [23]", "value": 64, "unit": "µg/mL"}
    ]}
  ]
}
